In ChEMBL document CHEMBL1759927, “Design, synthesis and X-ray crystallographic study of NAmPRTase inhibitors as anti-cancer agents” (Eur J Med Chem, 2011):

Key:
MCF7 [1] = assay: Antitumor activity against human MCF7 cells after 6 days by SRB assay; type: functional; set-up: concentration or dose not given beside the values
In short: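 MCF7 breast cancer cells were grown in RPMI 1640 with 10% FBS and antibiotic-antimycotic at 37 °C under 5% CO2. They were seeded at 50,000 cells/mL and exposed to inhibitor for six days. Cells were fixed with ice-cold TCA for 1 h, stained with SRB for 30 min at RT, washed with 1% acetic acid and solubilized in 10 mM Tris. A515 was read. […].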

SNU-638 = assay: Cytotoxicity against human SNU638 cells after 6 days by SRB assay; type: functional, cell-based; conditions: SNU-638, 144 h
In short: (§1)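 Cells were plated at 50,000 cells/mL in a humidified 5% CO2 atmosphere at 37 °C and incubated with inhibitors for six days. They were then fixed 1 h in cold TCA, stained 30 min at RT with SRB, washed with 1% acetic acid and solubilized in 10 mM Tris before reading at 515 nm. Means of four duplicate samples were expressed relative to solvent control, with IC50 from nonlinear regression.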

HT-1080 = assay: Cytotoxicity against human HT1080 cells after 6 days by SRB assay; type: functional, cell-based; conditions: HT-1080, 144 h; in short: as §1
HCT-116 = assay: Cytotoxicity against human HCT116 cells after 6 days by SRB assay; type: functional, cell-based; conditions: HCT-116, 144 h; in short: as §1
A549 = assay: Cytotoxicity against human A549 cells after 6 days by SRB assay; type: functional, cell-based; conditions: A549, 144 h; in short: as §1
K562 = assay: Cytotoxicity against human K562 cells after 6 days by SRB assay; type: functional, cell-based; conditions: K562, 144 h; in short: as §1
MCF7 [2] = assay: Antitumor activity against human MCF7 cells at 10 uM after 6 days by SRB assay; type: functional, cell-based; conditions: MCF7, 144 h
In short: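 MCF7 cells were cultured in RPMI 1640 with 10% FBS at 37 °C and 5% CO2, plated at 50,000 cells/mL, and given a fixed 10 µM compound for six days. Viability was read by SRB staining after TCA fixation, Tris solubilization and absorbance at 515 nm. […], as means of three experiments with standard deviations.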

[3] = target: Nicotinamide phosphoribosyltransferase (Homo sapiens, UniProt P43490); assay: Inhibition of human NAmPRTase by HPLC analysis
Chain of Nicotinamide phosphoribosyltransferase (P43490 whole entry): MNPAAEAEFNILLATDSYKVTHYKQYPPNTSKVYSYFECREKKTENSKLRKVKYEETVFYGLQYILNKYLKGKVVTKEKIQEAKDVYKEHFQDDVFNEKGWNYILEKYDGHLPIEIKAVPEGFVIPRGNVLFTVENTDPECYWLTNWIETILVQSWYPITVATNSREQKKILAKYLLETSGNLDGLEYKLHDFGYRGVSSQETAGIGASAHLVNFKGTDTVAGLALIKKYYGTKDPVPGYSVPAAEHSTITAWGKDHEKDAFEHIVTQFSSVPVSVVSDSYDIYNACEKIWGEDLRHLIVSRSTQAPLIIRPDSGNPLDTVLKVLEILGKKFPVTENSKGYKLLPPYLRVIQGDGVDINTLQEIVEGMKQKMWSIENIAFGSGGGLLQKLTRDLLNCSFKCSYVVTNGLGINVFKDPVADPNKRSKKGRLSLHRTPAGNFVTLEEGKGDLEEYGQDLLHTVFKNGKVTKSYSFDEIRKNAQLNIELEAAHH

**Q.** How did the “Cell survival (% of control)” value (MCF7 [1]) turn out when `Cn1cccc1/C=C/C(=O)NCCCCC1CCN(C(=O)c2ccccc2)CC1` was run?
**A.** 103.6%

**Q.** For `O=C(/C=C/c1ccccc1[N+](=O)[O-])NCCCCC1CCN(C(=O)c2ccccc2)CC1`, which “Cell survival (% of control)” value (MCF7 [1]) is on record?
**A.** 102.7%

**Q.** Which “Cell survival (% of control)” value (MCF7 [1]) does the source give for `Nc1ccccc1/C=C/C(=O)NCCCCC1CCN(C(=O)c2ccccc2)CC1` here?
**A.** 106.3%

**Q.** With `O=C(/C=C/c1cnn(CCC(CO)CO)c1)NCCCCC1CCN(C(=O)c2ccccc2)CC1` as the compound, how does the “Cell survival (% of control)” value (MCF7 [1]) read?
**A.** 106.6%

**Q.** Which “Cell survival (% of control)” value (MCF7 [1]) does the source give for `O=C(/C=C/c1cn(CCC(CO)CO)cn1)NCCCCC1CCN(C(=O)c2ccccc2)CC1` here?
**A.** 104.3%

**Q.** With `O=C(/C=C/c1cn(CCC(CO)CO)c2ccccc12)NCCCCC1CCN(C(=O)c2ccccc2)CC1` as the compound, how does the “Cell survival (% of control)” value (MCF7 [1]) read?
**A.** 104.9%

**Q.** What does the source list for `Cc1c2ccncc2c(C)c2c1[nH]c1ccccc12` [ELLIPTECINE]?
**A.** IC50 (SNU-638): 1.64 µM; IC50 (HT-1080): 0.21 µM; IC50 (HCT-116): 0.41 µM; IC50 (A549): 0.47 µM; IC50 (K562): 0.38 µM

**Q.** Which “Cell survival (% of control)” value (MCF7 [1]) does the source give for `O=C(/C=C/c1cncnc1)NCCCCC1CCN(C(=O)c2ccccc2)CC1` here?
**A.** 86.8%

**Q.** How did the IC50 (SNU-638) turn out when `O=C(/C=C/c1cccnc1)NCCCCC1CCN(C(=O)c2ccccc2)CC1` [DAPORINAD] was run?
**A.** < 0.16 µM

**Q.** And the IC50 (HT-1080)?
**A.** < 0.16 µM

**Q.** What about the IC50 (HCT-116) of the same compound?
**A.** < 0.16 µM

**Q.** And the “Cell survival (% of control)” value (MCF7 [1])?
**A.** 5.6%

**Q.** What about the IC50 (A549) of the same compound?
**A.** < 0.16 µM

**Q.** And the IC50 (K562)?
**A.** > 20 µM

**Q.** What about the IC50 (MCF7 [2]) of the same compound?
**A.** 0.68 µM

**Q.** With `O=C(/C=C/c1cccc([N+](=O)[O-])c1)NCCCCC1CCN(C(=O)c2ccccc2)CC1` as the compound, how does the “Cell survival (% of control)” value (MCF7 [1]) read?
**A.** 103.1%

**Q.** With `Nc1cccc(/C=C/C(=O)NCCCCC2CCN(C(=O)c3ccccc3)CC2)c1` as the compound, how does the “Cell survival (% of control)” value (MCF7 [1]) read?
**A.** 103.9%

**Q.** With `O=C(/C=C/c1cccn1CCC(CO)CO)NCCCCC1CCN(C(=O)c2ccccc2)CC1` as the compound, how does the “Cell survival (% of control)” value (MCF7 [1]) read?
**A.** 105%

**Q.** `O=C(/C=C/c1cn[nH]c1)NCCCCC1CCN(C(=O)c2ccccc2)CC1` was tested. Which “Cell survival (% of control)” value (MCF7 [1]) did it give?
**A.** 101.7%

**Q.** `Nc1ncc(/C=C/C(=O)NCCCCC2CCN(C(=O)c3ccccc3)CC2)cn1` was tested. Which “Cell survival (% of control)” value (MCF7 [1]) did it give?
**A.** 103.4%

**Q.** Which results are given for `O=C(/C=C/c1ccc[nH]1)NCCCCC1CCN(C(=O)c2ccccc2)CC1`?
**A.** IC50 (SNU-638): 1.7 µM; IC50 (HT-1080): 3.2 µM; IC50 (HCT-116): 0.3 µM; Cell survival (% of control) (MCF7 [1]): 4.5%; IC50 [3]: 20.3 µM; IC50 (A549): 4.86 µM; IC50 (K562): 1.4 µM; IC50 (MCF7 [2]): 1.29 µM

**Q.** With `O=C(/C=C/c1c[nH]c2ccccc12)NCCCCC1CCN(C(=O)c2ccccc2)CC1` as the compound, how does the “Cell survival (% of control)” value (MCF7 [1]) read?
**A.** 103.3%

**Q.** Which “Cell survival (% of control)” value (MCF7 [1]) does the source give for `O=C(/C=C/c1c[nH]cn1)NCCCCC1CCN(C(=O)c2ccccc2)CC1` here?
**A.** 102.9%
